# Experimental data reported in PubChem BioAssay.
# Activity calls are given as the source filed them. Unless noted, how the calls were made is not given here.
# How the values were obtained:
# [1] = target: Pantothenate synthetase (Mycobacterium tuberculosis (strain ATCC 25618 / H37Rv)) (UniProt P9WIL5); assay: Recombinant Mtb pantothenate synthetase (PanC) inhibitors, coupled enzyme, confirmatory (AID 375); conditions: coupled enzyme assay; at 10 µM, stronger effect = higher value;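 further: 0% = full reaction with vehicle and 100% = no enzyme background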
# Pantothenate synthetase (Mycobacterium tuberculosis (strain ATCC 25618 / H37Rv)), sequence (P9WIL5 whole entry, looked up): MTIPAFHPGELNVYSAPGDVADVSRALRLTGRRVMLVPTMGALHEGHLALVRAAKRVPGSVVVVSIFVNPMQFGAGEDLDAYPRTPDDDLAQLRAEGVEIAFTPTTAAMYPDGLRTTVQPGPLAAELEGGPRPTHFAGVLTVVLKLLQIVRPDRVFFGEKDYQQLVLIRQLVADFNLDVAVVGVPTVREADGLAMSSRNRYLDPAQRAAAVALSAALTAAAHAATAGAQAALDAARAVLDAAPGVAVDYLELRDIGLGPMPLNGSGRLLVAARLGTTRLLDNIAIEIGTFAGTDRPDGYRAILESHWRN
# [2] = reducers of endogenous Her2 protein level, primary screen, SKBR3 breast tumor cells, AlphaScreen, ATP viability (AID 461;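 active means Her2 level under about 52% in both replicate screens, with viability over 70% of control, limit read from the data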;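 on Her2 level: lower value means less Her2 protein in the cells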;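 on viability: percent of carrier control wells set as 100% viability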); conditions: 18-24 h, measured here: SKBR3 viability, ATP luminescence, at 10 µM
# [3] = target: Receptor tyrosine-protein kinase erbB-2 (Homo sapiens) (UniProt P04626); assay: as above; conditions: 18-24 h, at 10 µM, stronger effect = lower value
# Receptor tyrosine-protein kinase erbB-2 (Homo sapiens), sequence (P04626 whole entry, looked up): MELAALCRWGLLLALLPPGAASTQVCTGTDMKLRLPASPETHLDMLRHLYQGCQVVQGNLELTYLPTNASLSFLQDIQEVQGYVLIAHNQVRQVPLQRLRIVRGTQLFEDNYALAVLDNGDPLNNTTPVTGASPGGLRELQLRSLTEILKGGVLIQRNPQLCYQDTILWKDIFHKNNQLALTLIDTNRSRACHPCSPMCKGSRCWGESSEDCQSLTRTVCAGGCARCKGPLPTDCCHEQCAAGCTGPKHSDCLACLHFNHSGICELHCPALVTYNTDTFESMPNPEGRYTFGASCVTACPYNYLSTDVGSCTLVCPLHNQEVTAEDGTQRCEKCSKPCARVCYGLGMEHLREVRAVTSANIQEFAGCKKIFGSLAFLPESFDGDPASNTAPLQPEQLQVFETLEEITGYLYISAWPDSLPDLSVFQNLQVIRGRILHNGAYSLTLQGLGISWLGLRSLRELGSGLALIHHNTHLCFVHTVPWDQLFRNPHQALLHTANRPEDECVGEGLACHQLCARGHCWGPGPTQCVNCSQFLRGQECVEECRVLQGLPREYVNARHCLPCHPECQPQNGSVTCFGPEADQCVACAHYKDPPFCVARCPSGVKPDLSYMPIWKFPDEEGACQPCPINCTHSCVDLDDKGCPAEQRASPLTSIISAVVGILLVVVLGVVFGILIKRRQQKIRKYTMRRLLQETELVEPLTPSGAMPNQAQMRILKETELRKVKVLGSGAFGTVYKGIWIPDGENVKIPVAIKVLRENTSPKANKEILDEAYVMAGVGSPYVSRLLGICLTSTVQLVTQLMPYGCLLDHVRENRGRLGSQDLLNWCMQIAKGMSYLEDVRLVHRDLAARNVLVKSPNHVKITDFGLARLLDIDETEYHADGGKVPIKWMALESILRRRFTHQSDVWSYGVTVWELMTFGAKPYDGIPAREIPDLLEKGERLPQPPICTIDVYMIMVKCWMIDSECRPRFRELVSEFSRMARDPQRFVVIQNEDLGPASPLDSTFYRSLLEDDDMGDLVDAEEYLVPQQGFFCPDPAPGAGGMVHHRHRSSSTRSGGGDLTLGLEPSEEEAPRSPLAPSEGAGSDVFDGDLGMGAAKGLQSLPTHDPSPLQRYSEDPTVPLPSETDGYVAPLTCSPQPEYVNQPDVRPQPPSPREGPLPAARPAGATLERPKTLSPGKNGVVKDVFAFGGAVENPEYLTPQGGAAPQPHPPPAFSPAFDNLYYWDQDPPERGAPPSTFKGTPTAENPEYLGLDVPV
# [4] = SK-BR-3 cell growth inhibitors, pilot screen, 24 h, human (AID 572;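 active means viability at or below 10% of carrier control in both of two separate runs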;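 further: compound exposure lasted between 18 and 24 h rather than exactly 24 h; 100% = carrier-treated control wells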); conditions: SK-BR-3 viability, CellTiter-Glo luminescence, at 10 µM, stronger effect = lower value
# [5] = HUVEC growth inhibition – cell-based, human, primary screen (AID 575;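 active means viability at or below 30% in both replicate assays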;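 further: 100% = median of untreated cell wells with 0.1% DMSO on each plate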); conditions: HUVEC proliferation, CellTiter-Glo luminescence, 72 h; at 10 µM; stronger effect = lower value
# In short: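 System: primary human umbilical vein endothelial cells; Quantity: 1250 endothelial cells in each well; Buffer or medium: supplemented EBM, 2% fetal bovine serum; Doses: one dose, 10 µM final, 0.1% DMSO; Incubation: 72 h compound incubation; Technique: ATP-based CellTiter-Glo luminescent read; Evaluation: percent of median DMSO-control luminescence; Controls: vehicle and MePR control wells.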
# [6] = growth inhibitors of H69AR lung tumor, primary screen, human, duplicate replicates (AID 580;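 active means viability at or under a set limit in both replicates, limit being median viability minus 3 SD, cut at about 48% in these data, passing the limit was not always enough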;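 further: 100% = mean luminescence of untreated wells and 0% = no signal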); conditions: H69AR lung tumor cells viability, ATP luminescence, 72 h; at 10 µM; stronger effect = lower value
# [7] = reversal of MRP1-mediated doxorubicin resistance, pilot screen, H69AR cells, doxorubicin co-treatment (AID 601;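 active means viability loss from added drug above about 55%, and viability with drug at most 40%, in both replicates, limit read from the data, passing the limit was not always enough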); conditions: CellTiter-Glo, 72 h, at 10 µM; for differential viability (reversal): stronger effect = higher value
# [8] = H69AR cells + 2 uM doxorubicin, measured here: viability with 2 uM doxorubicin, stronger effect = lower value
# [9] = H69AR cells, compound alone cytotoxicity
smiles,measurement,setting,value
CCCSc1nnc2nc3c(nn12)c1ccccc1n3C,inhibition,[1],0% (inactive)
COc1ccc(OC)c(C2C(C(=O)Nc3cccnc3)=C(C)NC3=C2C(=O)CCC3)c1 (stereo not given),inhibition,[1],0% (inactive)
CC(C)CNS(=O)(=O)c1ccc(OCC(=O)Nc2ccc3c(c2)OCO3)c(Cl)c1,inhibition,[1],6% (inactive)
CC(C(N)=O)N1C(=O)C2C3C=CC(C3)C2C1=O (stereo not given),inhibition,[1],2% (inactive)
CC1Cc2ccccc2N1C(=O)C12CCC(C)(C(=O)C1)C2(C)C (stereo not given),inhibition,[1],3% (inactive)
COc1cc(OC)cc(OCC(O)Cn2cnc(-c3ccccc3)c2)c1 (stereo not given),inhibition,[1],0% (inactive)
O=C(CSc1nnc(Cn2cnc3ccccc32)o1)c1ccccc1,inhibition,[1],0% (inactive)
CC(C)(C)NC(=O)Cn1c(=O)oc2ccc(Cl)cc21,inhibition,[1],0% (inactive)
CCOc1ccc(-n2cc(C(=O)N3CCN(C)CC3)c3cc(OC)c(OC)cc3c2=O)cc1,inhibition,[1],0% (inactive)
Cc1nc2sc(C(c3cccc(F)c3)N3CCC(C)CC3)c(O)n2n1 (stereo not given),inhibition,[1],0% (inactive)
COc1ccc(C2C3=C(CC(C)(C)CC3=O)Oc3ncn4nc(-c5cccnc5)nc4c32)cc1 (stereo not given),inhibition,[1],0% (inactive)
O=S(=O)(NCCc1ccncc1)c1cc(Br)ccc1F,inhibition,[1],0% (inactive)
CC1(CC(=O)O)C(=O)N=C2C=CC=CN21 (stereo not given),inhibition,[1],0% (inactive)
O=C(CSc1nnc2scc(-c3ccccc3)n12)N1CCN(Cc2ccccc2)CC1,inhibition,[1],6% (inactive)
CC(=O)[C@H]1CC[C@H]2[C@@H]3CC[C@H]4C[C@H](O)CC[C@]4(C)[C@H]3C(=O)C[C@]12C,inhibition,[1],0% (inactive)
same,viability,[2],112%
same,Her2 level,[3],108% (inactive)
same,viability,[4],112% (inactive)
same,viability,[5],118% (inactive)
same,viability,[6],104% (inactive)
same,differential viability (reversal),[7]; H69AR cells + 2 uM doxorubicin,12.1% (inactive)
same,viability,[7]; [8],92%
same,viability,[7]; [9],104%
CCN1CCN(C(=O)c2cn(CC)c3ccc(S(=O)(=O)N(C)C)cc3c2=O)CC1,inhibition,[1],0% (inactive)
Cc1ccc(C(=O)NC(Cc2c[nH]c3ccccc23)C(=O)O)o1 (stereo not given),inhibition,[1],0% (inactive)
O=C1CCC(c2ccccc2)N1C(=O)c1cccnc1 (stereo not given),inhibition,[1],0% (inactive)
COc1ccc(OC)c(C(O)C(C)N)c1 (stereo not given),inhibition,[1],0% (inactive)
same,viability,[2],104%
same,Her2 level,[3],118% (inactive)
same,viability,[4],104% (inactive)
same,viability,[5],108% (inactive)
same,viability,[6],98.1% (inactive)
same,differential viability (reversal),[7]; H69AR cells + 2 uM doxorubicin,-7.17% (inactive)
same,viability,[7]; [8],105%
same,viability,[7]; [9],98.1%
O=C(CN(C1CCCCC1)S(=O)(=O)c1ccccc1)NCc1cccnc1,inhibition,[1],0% (inactive)
CCOC(=O)C(C)Sc1nc2c(cnn2-c2ccc(C)cc2)c(=O)[nH]1 (stereo not given),inhibition,[1],5% (inactive)
CCOC(=O)C(NCc1ccccc1OC)(NC(C)=O)C(F)(F)F (stereo not given),inhibition,[1],0% (inactive)
Cc1cc(C(F)(F)F)nc(NCc2cccnc2)n1,inhibition,[1],0% (inactive)
O=C(Nc1ncnc2sc3c(c12)CCC3)c1ccco1,inhibition,[1],0% (inactive)
Cc1cc(C)c2c(N)c(C(=O)c3ccccc3)oc2n1,inhibition,[1],0% (inactive)
COc1cc(=O)[nH]c(SCc2c(F)c(F)c(F)c(F)c2F)n1,inhibition,[1],2% (inactive)
c1ccc2c(c1)OCC(C1=NCCN1)O2 (stereo not given),inhibition,[1],0% (inactive)
same,viability,[2],104%
same,Her2 level,[3],108% (inactive)
same,viability,[4],104% (inactive)
same,viability,[5],108% (inactive)
same,viability,[6],81.4% (inactive)
same,differential viability (reversal),[7]; H69AR cells + 2 uM doxorubicin,9.15% (inactive)
same,viability,[7]; [8],72.2%
same,viability,[7]; [9],81.4%
COc1ccc(Cl)cc1NC(=O)CSc1nncn1-c1cccnc1,inhibition,[1],9% (inactive)
O=C(CCSc1ccccc1)Nc1ccc(S(=O)(=O)N2CCOCC2)cc1,inhibition,[1],7% (inactive)
c1ccc2c(c1)Cn1c-2nc2ccccc21,inhibition,[1],0% (inactive)
CN(C)CCN(Cc1ccccc1)c1ccccn1,inhibition,[1],5% (inactive)
CCCOc1ccccc1NC(=O)c1c(-c2ccccc2)noc1C,inhibition,[1],1% (inactive)
O=C(CCCN1CCC2(CC1)C(=O)NCN2c1ccccc1)c1ccc(F)cc1,inhibition,[1],1% (inactive)
same,viability,[2],98%
same,Her2 level,[3],65% (inactive)
same,viability,[4],98% (inactive)
same,viability,[5],96.2% (inactive)
same,viability,[6],87.8% (inactive)
same,differential viability (reversal),[7]; H69AR cells + 2 uM doxorubicin,-9.21% (inactive)
same,viability,[7]; [8],97%
same,viability,[7]; [9],87.8%
